RBBP9 inh = blocks human serine hydrolase RBBP9. inhibition, % at 7.94 µM. recombinant RBBP9, FP-Rh probe fluorescence polarization. 220,000 tested, 0.2% active;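 active = inhibition above the campaign mean of all tested compounds plus 3 SD, cut at about 14% in these data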;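 also: plate controls were DMSO wells with RBBP9 for no effect and wells lacking RBBP9 protein for full effect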
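System: RBBP9 protein / Quantity: 2.5 µM RBBP9 dispensing solution, before mixing / Also added: Serine-hydrolase probe FP-Rh, 375 nM pre-mixing / Dosing: 7.94 µM single dose, 0.794% DMSO / Timing: enzyme-compound preincubation 30 min, then probe labeling 45 min, 25 °C / Signal: FP readout at 525/598 nm / Controls: DMSO-treated enzyme wells and wells lacking RBBP9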
PREPL inh = inhibitors of human prolyl oligopeptidase-like enzyme PREPL | Q4J6C6 | recombinant PREPL, fluorescence polarization activity-based probe | inhibition, % at 5.96 µM | 320,000 tested, 0.68% active;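 also: 0% = enzyme with DMSO and 100% = wells lacking enzyme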
SUMO HTRF inh = SUMOylation inhibition | HTRF SUMOylation assay, SAE1/SAE2 + UBC9, in vitro | 290,000 tested, 0.36% active | inhibition, % at 35 µM | AID 2006 | P63279; in the data active = inhibition above about 50%, passing the limit was not always enough; inconclusive = no clear call, values can overlap the other calls
Target sequence (P63279 whole entry, looked up): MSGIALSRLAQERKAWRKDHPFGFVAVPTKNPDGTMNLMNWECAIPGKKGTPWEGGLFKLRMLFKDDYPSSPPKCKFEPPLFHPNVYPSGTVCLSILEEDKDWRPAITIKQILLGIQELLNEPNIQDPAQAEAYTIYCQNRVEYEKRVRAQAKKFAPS
UBC13 inh = human UBC13 polyubiquitination inhibition | inhibition, % at 20 µM | P61088 | UBC13 polyubiquitin chain formation, TR-FRET | 330,000 tested, 0.47% active | AID 485273; in the data active = inhibition above about 45%, passing the limit was not always enough; inconclusive = no clear call, values can overlap the other calls
Rin1 Abl inh = blocks binding of human Rin1 to Abl | P00519+Q13671 | TR-FRET Rin1/Abl binding, biochemical | 360,000 tested, 0.4% active | inhibition, % at 7.35 µM; in the data active = inhibition above about 5%, passing the limit was not always enough
ALR inh = blocks human ALR sulfhydryl oxidase activity. purified ALR, DTT oxidation, H2O2 HRP-luminol luminescence. inhibition, % (test concentration not listed). 290,000 tested, 3.8% active;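 active = mean replicate inhibition above about 79%, with every replicate also reaching it, limit read from the data; inconclusive = only one of the two criteria met; inactive = mean below limit and not every replicate reaching it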
Target sequence (P55789 whole entry, looked up): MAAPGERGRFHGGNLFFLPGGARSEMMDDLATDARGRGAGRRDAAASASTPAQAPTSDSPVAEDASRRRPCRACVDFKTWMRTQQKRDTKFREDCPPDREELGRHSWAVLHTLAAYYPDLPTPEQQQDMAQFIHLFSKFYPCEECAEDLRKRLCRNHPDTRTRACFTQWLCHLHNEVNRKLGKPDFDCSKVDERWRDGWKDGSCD
PREPL inh cf = human PREPL inhibition, confirmation; recombinant PREPL, fluorescence polarization activity probe; AID 2803; 2,000 tested, 67% active; inhibition, % at 5.96 µM; shares compounds with PREPL inh;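 also: 0% = protein with DMSO and 100% = wells lacking protein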
* marks the source's active call; other numbers are inactive results; ? = inconclusive; . = not tested or not shown. An excerpt weighted towards active compounds, which were near 4.3% of everything screened. Rule as the data show it, unless noted: active = inhibition above about 43%; inactive = the rest.

SMILES	RBBP9 inh	PREPL inh	SUMO HTRF inh	UBC13 inh	Rin1 Abl inh	ALR inh	PREPL inh cf
CN(C)CCN1CCN(C2CN(Cc3cn(Cc4ccccc4C(F)(F)F)nn3)S(=O)(=O)C2)CC1 (centres undefined)	.	.	.	.	0	.	.
O=c1cc(-c2ccc(O)c(O)c2)oc2cc(O)cc(O)c12	.	20	-6	28	1	?	.
CC(=O)N1CCN(c2ccc(NC(=O)COc3ccc(Cl)cc3Cl)cc2)CC1	1	53*	20	0	-2	-7	54*
COc1ccc(C(=O)Nc2ccc(NC(=O)c3ccco3)cc2)cc1	.	-5	21	-2	-1	-4	.
Cc1cccc(OCC(=O)Nc2ccc(N3CCN(C(=O)c4ccccc4)CC3)cc2)c1	0	55*	0	5	0	-12	58*
COc1ccc(-c2cnnc(N/N=C/c3ccc(O)c(O)c3)n2)cc1	-16	73*	-21	-16	3	.	37
c1ccc(CN2CCN(c3nc(N4CCOCC4)c4ccccc4n3)CC2)cc1	-3	46*	.	4	3	9	39
c1ccc(-c2sc3ccccc3c2-c2ccc(OCCN3CCCCC3)cc2)cc1	.	6	.	43	-2	0	.
COc1ccc(NS(=O)(=O)c2cccc(C(=O)NN=Cc3ccc(O)c(OC)c3)c2)cc1	.	17	.	-22	3	36	.
Cc1ccc(CCNC(=O)C2CCN(S(=O)(=O)c3ccc4c(c3)CCC(=O)N4)CC2)cc1	-3	-4	0	2	0	-2	.
O=C(O)c1ccc(C=NNC(=O)c2ccccc2NS(=O)(=O)c2cccs2)cc1	.	5	.	-3	0	5	.
Cn1c(NC(=O)C[n+]2cc(-c3ccc(Cl)cc3)n3c2CCC3)cc(=O)n(C)c1=O	-4	43*	-2	6	-2	-6	46*
Nc1[nH]n2c(=O)c3c(nc2c1N=Nc1ccccc1)CCCC3	-2	64*	-64	-210	-3	7	60*
COc1ccc(C)cc1Nc1n[n+](-c2ccccc2)c(-c2c(OC)ccc3ccccc23)s1	.	51*	.	39	-2	-39	40
CC1(C(=O)NS(=O)(=O)c2cccs2)CCN1C(=O)CC1CC1 (centres undefined)	.	.	.	.	2	.	.
CN(C)S(=O)(=O)c1ccc(C(=O)NCC(=O)N/N=C/c2ccccc2Cl)cc1	-1	11	18	-5	-2	-8	.
CN1CCN(C(c2cccc(C(F)(F)F)c2)c2nnnn2C(C)(C)C)CC1 (centres undefined)	-2	43*	-17	8	1	-3	32
COc1cc(/C=N/n2c(C)n[nH]c2=S)ccc1OCc1ccc(F)cc1	-6	50*	6	-2	-1	.	42
CSc1ccccc1C(=O)OCC(=O)Nc1c(C)n(C)n(-c2ccccc2)c1=O	.	.	.	.	3	.	.
COc1ccc(Cn2nnc3ccccc32)cc1	.	50*	.	17	1	0	37
N#C/C(=C\Nc1ccccc1O)c1nc2ccccc2o1	-15	48*	-28	.	1	69	36
Cc1nnc(NC(=O)CSc2nc3ccccc3o2)s1	-3	3	5	7	6	10	.
O=C(c1cccc([N+](=O)[O-])c1)N1CCN(c2ccc(Cl)cc2)CC1	8	51*	-12	7	0	0	39
O=C1OC[C@H]2CCCN2C(=O)[C@@H](CC(=O)N(CCO)Cc2ccccc2)C/C=C\CC[C@H]1Cc1ccc(F)cc1	.	45*	.	5	1	5	41
CCN(CC(=O)Nc1ccc(NC(C)=O)cc1)C(=O)CN1C(=O)C2CCCCC2C1=O (centres undefined)	.	4	.	-2	5	-4	.
COC(=O)c1sccc1-c1ccc(/C=N/OC(=O)c2ccccc2)o1	-8	43*	4	-9	-7	-2	38
O=C(C[n+]1ccc(Cc2ccccc2)cc1)Nc1ccc([N+](=O)[O-])cc1Cl	-3	56*	23	13	0	-5	29
CNC(=S)N1N=C(c2ccc(C)cc2)CC1c1ccc(N(C)C)cc1 (centres undefined)	-7	51*	-3	18	1	10	57*

Source: PubChem (several laboratories)
